Source: PubChem BioAssay
Hits are enriched below; roughly 5.8% of the tested compounds scored in any of these assays.
14-3-3 Bad inh = disrupts binding of bovine 14-3-3 zeta to phospho-Bad peptide; TR-FRET 14-3-3zeta/Dy647-pBad peptide displacement, 1 h; inhibition, % at 21.7 µM; 220,000 tested, 0.71% active; AID 781;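 active = inhibition above about 70%, limit read from the data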;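 note: 0% = full 14-3-3 plus peptide FRET controls and 100% = background without 14-3-3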
Target sequence (P63103 whole entry, looked up): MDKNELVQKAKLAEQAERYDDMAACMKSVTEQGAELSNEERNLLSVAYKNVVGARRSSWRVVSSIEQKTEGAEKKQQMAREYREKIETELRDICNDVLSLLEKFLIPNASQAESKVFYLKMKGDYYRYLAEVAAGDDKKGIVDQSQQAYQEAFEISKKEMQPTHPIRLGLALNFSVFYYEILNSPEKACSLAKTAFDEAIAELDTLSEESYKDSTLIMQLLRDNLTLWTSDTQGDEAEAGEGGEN
ROMK primary = modulators of human ROMK potassium channel; B-score at 10 µM; Tet-inducible ROMK, thallium flux fluorescence; actives lie on both sides; 130,000 tested, 2% active; P48048;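 active = signal ratio slope over the read window, or its plate-corrected B-score, at least 3 SD from the plate mean, either direction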;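 note: B-score of the F/F0 ratio slope over 7 to 12 s after thallium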
Target sequence (P48048 whole entry, looked up): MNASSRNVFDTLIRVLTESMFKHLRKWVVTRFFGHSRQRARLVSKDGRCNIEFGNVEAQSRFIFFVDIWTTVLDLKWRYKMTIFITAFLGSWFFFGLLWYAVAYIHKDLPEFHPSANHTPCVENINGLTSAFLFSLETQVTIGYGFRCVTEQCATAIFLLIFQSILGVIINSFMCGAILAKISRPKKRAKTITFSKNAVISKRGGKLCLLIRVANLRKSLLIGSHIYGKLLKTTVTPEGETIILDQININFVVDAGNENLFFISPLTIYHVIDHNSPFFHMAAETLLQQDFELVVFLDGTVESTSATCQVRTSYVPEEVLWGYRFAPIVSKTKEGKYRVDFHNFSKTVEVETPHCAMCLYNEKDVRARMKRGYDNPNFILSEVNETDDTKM
WT yeast gro inh = growth inhibition of WT yeast, mitochondrial fusion screen. mitochondrial fusion phenotypic screen, WT strain. inhibition, % at 10 µM. 190,000 tested, 2.1% active; in the data active = inhibition above about 58%; tested in S. cerevisiae
Cl transport mod = modulates chloride dependent transport by human KCC2 | Q9H2X9 | KCC2 cells, thallium flux FluoZin-2 fluorescence | B-score of Tl+ flux slope (higher = more flux/activation; lower = inhibition) at 10 µM | 190,000 tested, 2.2% active;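 active = thallium flux slope and its plate-corrected score both differing from the plate sample mean at a set confidence after two filtering rounds, in either direction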;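 note: slope of fluorescence scaled to starting intensity during 10 to 20 s after thallium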
NCF1 inh = p47phox (human) inhibition | P14598 | p47phox/p22phox peptide binding, fluorescence polarization, 2 h | inhibition, % at 24.7 µM | 220,000 tested, 0.53% active | AID 1274;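 active = inhibition above about 30%, limit read from the data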;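 note: 0% = p47phox with labelled peptide and 100% = labelled peptide alone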
RBBP9 inhibitor = blocks human serine hydrolase RBBP9; O75884; recombinant RBBP9, FP-Rh probe fluorescence polarization; inhibition, % at 7.94 µM; 220,000 tested, 0.2% active;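 active = inhibition above the campaign mean of all tested compounds plus 3 SD, cut at about 14% in these data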;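 note: plate controls were DMSO wells with RBBP9 for no effect and wells lacking RBBP9 protein for full effect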
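Assay system: recombinant human RBBP9; Reagent: Serine-hydrolase probe FP-Rh, 375 nM pre-mixing; Doses: 7.94 µM single dose, 0.794% DMSO; Incubation: 30 min then 45 min, 25 °C; Detection: fluorescence polarization (mP), excitation 525 nm, emission 598 nm; Evaluation: percent inhibition from mP, scaled between DMSO and no-protein wells.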
The depositor's hits bear a star; i = inactive; nt = no result shown; [ ] = remark or other dose.

SMILES	14-3-3 Bad inh	ROMK primary	WT yeast gro inh	Cl transport mod	NCF1 inh	RBBP9 inhibitor
O=S1(=O)Nc2c(ccc3cccnc23)-c2ccccc21	7	-0.014	31	4.1*	2	-6
O=C(O)c1ccc(-c2nnn(Cc3cccc(C(F)(F)F)c3)n2)cc1	2	nt	nt	-0.59	-12	-10
CS(=O)(=O)Nc1ccccc1C(=O)Nc1cc(Cl)cc(Cl)c1	19	-0.79	-6	0.26	-9	8
Cc1c(NC(=O)C(C)N(c2ccccc2)S(C)(=O)=O)c(=O)n(-c2ccccc2)n1C (centres undefined)	-1	0.25	16	0.29	-7	-5
O=C(C1=C[C@@H](C2CCCCC2)C[C@@H](OCc2ccc(CO)cc2)O1)N1CCN(Cc2ccccc2)CC1	3	nt	64*	-0.63	nt	-6
N#C/C(=C\c1ccc(N2CCCCC2)o1)C(=O)Nc1cccc(Br)c1	-24	-0.032	12	0.068	37*	-10
COc1ccc(OC)c(-c2nc3cc4ccccc4cc3nc2-c2ccccc2)c1	-5	1.1	40	0.4	-9	-3
O=C(c1ccc(C(=O)N2CCCCCC2)cc1)N1CCCCCC1	-8	nt	-17	1.2	-9	2
Cc1ccc(C(=O)c2cc([N+](=O)[O-])ccc2N2CCOCC2)cc1	21	nt	18	-0.97	5	-5
C/C(=N\NC(=O)c1cccnc1)c1ccc(C)c([N+](=O)[O-])c1	-6	0.003	15	1	2	-3
NC(=O)NC(=O)COC(=O)CCSc1ccccc1	-6	0.62	-46	-0.61	5	0
O=C(O)c1cccc2c1C(=O)c1ccccc1-2	0	nt	nt	1.4	-11	-4
CCN(C(=O)CSc1cc(C)c2cccc(C)c2n1)C1CCS(=O)(=O)C1 (centres undefined)	-8	-0.99	3	0.45	-26	1
CCOc1ccc(C(C)NC(=S)NC2CCCCC2)cc1 (centres undefined)	-8	-0.069	73*	0.88	-7	-16
O=c1c2ccccc2nc(-c2cccc(Cl)c2)n1O	15	nt	-7	18*	-10	-4
COc1ccc(N/C(=C(/C(Cl)=C(Cl)Cl)[N+](=O)[O-])n2nnc3ccccc32)cc1	79*	-1.6	1	-2.2	-3	3
CCOc1ccc2nc(COC(=O)c3ccco3)c(C(C)=O)[n+]([O-])c2c1	17	0.54	7	nt	48*	-1
O=C(Cn1c(/C=C/c2ccccc2)nc2ccccc21)Nc1ccc(F)cc1	5	nt	68*	-0.47	-3	-8
COC(=O)c1c(NS(=O)(=O)c2cccs2)sc2c1CCCC2	6	nt	-8	nt	-7	-6
CCCc1[nH]nc2c1C(c1ccc(OC)c(CSC3=NCCS3)c1)C(C#N)=C(N)O2 (centres undefined)	8	-3.1*	57	-0.084	-17	8
O=C(O)/C=C/C(=O)OC1CC2CCC1C2 (centres undefined)	-7	-0.021	nt	-0.017	-4	-6
COc1cc(-c2ccc(NC(=O)NC3CC3)c(OC)c2)ccc1NC(=O)NC1CC1	0	nt	nt	0.26	-3	-12
CCOC(=O)NC(=O)c1cn(Nc2ccccc2)c(=O)[nH]c1=O	-7	nt	nt	nt	-6	7
COc1ccccc1-n1cnc2c(c1=O)c1nc3ccccc3nc1n2-c1ccc(C)c(C)c1	41	nt	23	0.027	35*	-5
CC1=C/C(=N\NC(=S)Nc2cccnc2)CC(C)(C)C1	-11	3*	40	16*	-12	-2
SMILES	14-3-3 Bad inh	ROMK primary	WT yeast gro inh	Cl transport mod	NCF1 inh	RBBP9 inhibitor
O=S(=O)(c1cc(Cl)ccc1Cl)N1CCN(Cc2ccc3c(c2)OCO3)CC1	-5	nt	58	-0.13	-6	-11
O=C(Nc1ccc(S(=O)(=O)Nc2ncccn2)cc1)c1ccc2ncsc2c1	81*	nt	nt	nt	-63	6
COc1ccc(C2=NN(C(=O)c3cccs3)C(c3ccccc3O)C2)cc1 (centres undefined)	-8	-0.2	85*	0.48	6	-11
Cc1cccc(C)c1NC(=S)NC(=O)c1ccccc1F	-5	-0.32	8	35*	2	6
CN(C)c1ccc(/C=N/N=C(N)N)cc1[N+](=O)[O-]	0	nt	11	nt	10	-7
CC1(C)CCCN(C(=O)c2ccc3c(c2NCCO)C(=O)c2ccccc2C3=O)C1	81*[fluorescence artefact?]	-1.8	43	-1.4	1	-5
O=C(O)c1cccc(CSc2nc(-c3ccc(Cl)cc3)cc(C(F)(F)F)n2)c1	5	0.62	23	nt	-32	-4
C=CCn1c2ccccc2c2nnc(SCN3C(=O)c4ccccc4C3=O)nc21	-5	-0.26	17	nt	-27	-3
O=C(NCc1ccccc1)C1CCCN1S(=O)(=O)c1cccc2cccnc12 (centres undefined)	-1	nt	-3	-2.6	47*	-7
C#CCn1c(=NC(=O)c2cc(Cl)sc2Cl)sc2cc(S(N)(=O)=O)ccc21	76*	-0.91	23	-0.78	-29	-45
Nn1c(SCc2nc3ccccn3c2Br)nnc1-c1cccnc1	-9	nt	-10	1.1	57*	-6
CSC1=NC(C)(C)C=C(/C=C/c2ccc(Cl)cc2Cl)N1	-7	0.044	68*	0.59	-20	-7
O=C(c1ccccc1Cl)N1CCC(n2cccc2)CC1	-9	nt	nt	nt	-9	2
COC(=O)c1sc(NC(=S)NC(=O)c2cccc(C)c2)nc1C	-10	0.44	2	18*	-2	-14
COc1cccc(CNCCc2c[nH]c3ccccc23)c1OCc1ccc(F)cc1	0	-1.5	24	0.22	-27	-2
Fc1ccc(/C=N/NC(=S)Nc2ccc(Cl)cc2)cc1F	-3	nt	24	8.6*	-2	-7
C=CCNC(=O)O/N=C/c1csc([N+](=O)[O-])c1	-14	nt	nt	1.1	-9	0
CCN1CCCC1CNC(=O)C(=O)NCCc1ccc(OC)c(OC)c1 (centres undefined)	-4	0.56	12	-0.48	-1	5
CC(C)c1ccc(S(=O)(=O)/N=C2/C=CC(=O)c3ccccc32)cc1	13	1.7	68*	1.1	9	7
COc1ccc(/C=C2\CCOC2=O)cc1	0	nt	-10	0.32	7	1
Cc1ccc(Oc2c(CO)c(-c3ccccc3)nn2C)cc1	-12	-0.004	-6	-1.3	1	-3
